Active and inactive are the calls of the source. The calls are words filed in the database; no cut-off is given here.
Legend:
[1] = system: Mus musculus; assay: Anti-alzheimer activity in hippocampus of APP/PS1 dE9 double transgenic mouse model assessed as increase in the level of Map2 at 10 mg/kg, ip administered once daily for 30 consecutive days by Western blot analysis; assay type: functional, organism-based; conditions: time 30.0 day
Summary of the method: (§1)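 Hippocampal homogenates from dosed APP/PS1 mice were extracted in RIPA and protein measured by BCA. Samples were run by SDS electrophoresis, transferred to 0.22 μm PVDF for 90 min, blocked with 5% BSA in TBST for 2 h at RT, and probed with primaries 1:1000 overnight at 4 °C. HRP secondary was applied for 2 h at RT.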

[2] = system: Mus musculus; assay: Anti-alzheimer activity in hippocampus of APP/PS1 dE9 double transgenic mouse model assessed as increase in the level of PSD95 at 10 mg/kg, ip administered once daily for 30 consecutive days by Western blot analysis; assay type: functional, organism-based; conditions: time 30.0 day; summary of the method: as §1
[3] = system: PC-12; assay: Neuroprotective activity against Abeta1-42 induced rat PC12 cells assessed as reduction in ROS level at 10 uM preincubated for 3 hrs followed by Abeta1-42 induction and measured after 24 hrs by y DCFH2-DA probe based analysis; assay type: functional, cell-based; conditions: time 27.0 hrs
Summary of the method: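 PC12 cells were pretreated 3 h at 10 μM, then given 10 μM Aβ1–42 for 24 h. Cells were loaded with DCFH-DA 10 μM in FBS-free DMEM for 30 min in the dark and washed. Fluorescence was read at Ex 488/Em 525 nm.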

[4] = system: PC-12; assay: Neuroprotective activity in Abeta1-42 induced rat PC12 cells assessed as decrease in cleaved caspase-3 level at 10 uM preincubated for 3 hrs followed by Abeta1-42 induction and measured after 24 hrs; assay type: functional, cell-based; conditions: time 27.0 hrs
Summary of the method: (§2)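 Aβ1–42 challenge in PC12 cells was 10 μM for 24 h after 3 h pretreatment at 10 μM. SP600125 (1.25 μM) was added 0.5 h before pretreatment where used. Cells were lysed in RIPA and protein measured by BCA. Blotting used PVDF transfer, 5% BSA/TBST block for 2 h, primaries 1:1000 overnight at 4 °C, and HRP secondary for 2 h. Bcl-2/Bax ratio and band intensities were quantified.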

[5] = system: Mus musculus; assay: Anti-alzheimer activity against APP/PS1 dE9 double transgenic mouse model assessed as increase in platform crossings at 10 mg/kg, ip administered once daily for 30 consecutive days […] by morris water maze test; assay type: functional, organism-based
Summary of the method: (§3)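 Female APP/PS1 mice, 10 months old, about 30 g, 10 per group. Dosing was intraperitoneal in 1× PBS, once daily for one month (1 or 10 mg/kg test; 5 mg/kg donepezil). WT and untreated APP/PS1 controls got PBS. Morris water maze: training days 1–4, averaged escape latency. Day-5 probe trial ran 60 s with the platform removed, recording platform crossings and time per quadrant. Mean ± SEM.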

[6] = system: Mus musculus; assay: Anti-alzheimer activity in hippocampus of APP/PS1 dE9 double transgenic mouse model assessed as reduction in amyloid beta plaque deposition at 1 to 10 mg/kg, ip administered once daily for 30 consecutive days by immunofluorescence staining; assay type: functional, organism-based; conditions: dose 1-10 mg/kg, time 30.0 day
Summary of the method: (§4)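 Brains from dosed female APP/PS1 mice (10 months) were fixed in 4% paraformaldehyde at 4 °C for 24–48 h, taken through a sucrose gradient and OCT, and cut into 15 μm sections. Sections were permeabilized with 0.3% Triton X-100, blocked in 10% BSA for 1 h, and incubated with primary antibody overnight at 4 °C (1:200). Secondary was 1:500 for 1 h at 25 °C, with DAPI counterstain and confocal imaging, in triplicate.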

[7] = system: Mus musculus; assay: Anti-alzheimer activity in hippocampus of APP/PS1 dE9 double transgenic mouse model assessed as decrease in the level of Bax at 10 mg/kg, ip administered once daily for 30 consecutive days by Western blot analysis; assay type: functional, organism-based; conditions: time 30.0 day; summary of the method: as §1
[8] = system: Mus musculus; assay: Anti-alzheimer activity against APP/PS1 dE9 double transgenic mouse model assessed as increase in time spent in the target quadrant at 10 mg/kg, ip administered once daily for 30 consecutive days measured on day 5 by morris water maze test; assay type: functional, organism-based; conditions: time 35.0 day; summary of the method: as §3
[9] = system: PC-12; assay: Neuroprotective activity against Abeta1-42 induced rat PC12 cells assessed as reduction in LDH release at 10 uM preincubated for 3 hrs followed by Abeta1-42 induction and measured after 24 hrs by LDH release assay; assay type: functional, cell-based; conditions: time 27.0 hrs
Summary of the method: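 PC12 cells were pretreated 3 h with 10 μM, then incubated 24 h with or without 10 μM Aβ1–42. LDH released into the supernatant was measured.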

[10] = system: PC-12; assay: Neuroprotective activity against Abeta1-42 induced rat PC12 cells assessed as increase in cell viability at 10 uM preincubated for 3 hrs followed by Abeta1-42 induction and measured after 24 hrs by MTT assay; assay type: functional, cell-based; conditions: time 27.0 hrs
Summary of the method: (§5)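 PC12 cells were seeded at 5×10^3/well and pretreated 3 h with test compound (range or 10 μM), with or without SP600125 1.25 μM for 0.5 h beforehand. Cells were then exposed to 10 μM Aβ1–42 oligomers for 24 h. MTT 0.5 mg/mL was added for 3–4 h, formazan dissolved in DMSO, and absorbance read at 570 nm. Viability is given as % of control.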

[11] = system: Mus musculus; assay: Anti-alzheimer activity against APP/PS1 dE9 double transgenic mouse model assessed as improvement in exploration time for novel object at 10 mg/kg, ip administered once daily for 30 consecutive days measured on day 2 by novel object recognition test; assay type: functional, organism-based; conditions: time 32.0 day
Summary of the method: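 Same mouse cohort and ip PBS dosing schedule (1 or 10 mg/kg; donepezil 5 mg/kg). Novel object recognition: two objects, 5 min session, with exploration frequency and duration scored within 2–3 cm of objects. After 24 h one object was replaced by a novel object and a second 5 min session was recorded.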

[12] = system: PC-12; assay: Neuroprotective activity against Abeta1-42 induced rat PC12 cells assessed as increase in cell viability at 10 uM preincubated for 3 hrs followed by Abeta1-42 induction and measured after 24 hrs in the presence of SP600125 by MTT assay; assay type: functional, cell-based; conditions: time 27.0 hrs; summary of the method: as §5
[13] = system: Mus musculus; assay: Anti-alzheimer activity in hippocampus of APP/PS1 dE9 double transgenic mouse model assessed as increase in the level of Bcl-2 at 10 mg/kg, ip administered once daily for 30 consecutive days by Western blot analysis; assay type: functional, organism-based; conditions: time 30.0 day; summary of the method: as §1
[14] = system: PC-12; assay: Induction of apoptosis in Abeta1-42 induced rat PC12 cells assessed as viable cell at 10 uM preincubated for 3 hrs followed by Abeta1-42 induction and measured after 24 hrs by Annexin V-FITC/PI staining based flow cytometry analysis (reference value: 97.8%); assay type: functional; conditions: time 27 hrs
[15] = system: Mus musculus; assay: Anti-alzheimer activity in hippocampus of APP/PS1 dE9 double transgenic mouse model as reduction in neuronal apoptosis at 1 to 10 mg/kg, ip administered once daily for 30 consecutive days by immunofluorescence analysis; assay type: functional, organism-based; conditions: dose 1-10 mg/kg, time 30.0 day; summary of the method: as §4
[16] = system: PC-12; assay: Neuroprotective activity against Abeta1-42 induced rat PC12 cells assessed as decrease in JNK phosphorylation level at 10 uM preincubated for 3 hrs followed by Abeta1-42 induction and measured after 24 hrs by Western blot analysis; assay type: functional, cell-based; conditions: time 27.0 hrs; summary of the method: as §2
[17] = system: PC-12; assay: Neuroprotective activity in rat PC12 cells assessed as reversal of Abeta1-42 decreased in Bcl-2 expression level at 10 uM preincubated for 3 hrs followed by Abeta1-42 induction and measured after 24 hrs by Western blot analysis; assay type: functional, cell-based; conditions: time 27.0 hrs; summary of the method: as §2
[18] = system: PC-12; assay: Induction of apoptosis in Abeta1-42 induced rat PC12 cells assessed as necrosis at 10 uM preincubated for 3 hrs followed by Abeta1-42 induction and measured after 24 hrs by Annexin V-FITC/PI staining based flow cytometry analysis (reference value: 0.0%); assay type: functional; conditions: time 27 hrs

In the case of `C=C[C@@]1(C)Cc2occ(C)c2[C@@H]2OC(=O)C(=C)[C@@H]21` [ISOLINDERALACTONE], the Activity [1] is reported as “Active”, the Activity [2] is reported as “Active” and the Activity [3] is reported as “Active”. The Activity [4] was “Active”, the Activity [5] was “Active” and the Activity [6] was “Active”. For the same compound, the Activity [7] was “Active”, the Activity [8] was “Active” and the Activity [9] was “Active”. The Activity [10] was “Active”, the Activity [11] was “Active” and the Activity [12] was “inactive”. The Activity [13] was “Active”, the Activity [14] was 97.6% and the Activity [15] was “Active”. For the same compound, the Activity [16] was “Active”, the Activity [17] was “Active” and the Activity [18] was 0%.
